{"source": "ChEMBL document CHEMBL4382192", "about": "“Discovery of a potent dual ALK and EGFR T790M inhibitor” (Eur J Med Chem, 2017)", "key": {"[1]": {"test": "Half life in mouse at 2 mg/kg, iv", "assay_type": "ADME, organism-based", "conditions": "in vivo"}, "[2]": {"test": "Oral bioavailability in mouse at 10 mg/kg", "assay_type": "ADME, organism-based", "conditions": "in vivo"}, "[3]": {"test": "Drug uptake in mouse plasma at 2 mg/kg, iv after 2 hrs", "assay_type": "ADME, organism-based"}, "[4]": {"target": "AP2-associated protein kinase 1 (Homo sapiens) (UniProt Q2M2I8)", "test": "Binding affinity to human wild-type AAK1 (G25 to L333 residues) expressed in bacterial expression system assessed as residual binding level at 1 uM by Kinomescan method relative to control"}, "[5]": {"test_system": "Tyrosine-protein kinase ABL1 (Homo sapiens), P00519 [T315I]", "test": "Binding affinity to human phosphorylated ABL1 T315I mutant (S229 to K512 residues) expressed in mammalian expression system assessed as residual binding level at 1 uM by Kinomescan method relative to control", "in_short": "(§1)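 Kinome-wide selectivity panel run by the KINOMEscan method, with the test compound at a single concentration of 1 μM. Wild-type and mutant kinases were profiled in the same screen.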"}, "[6]": {"target": "Casein kinase I isoform alpha (Homo sapiens) (UniProt P48729)", "sequence (P48729 2-337 limits assumed)": "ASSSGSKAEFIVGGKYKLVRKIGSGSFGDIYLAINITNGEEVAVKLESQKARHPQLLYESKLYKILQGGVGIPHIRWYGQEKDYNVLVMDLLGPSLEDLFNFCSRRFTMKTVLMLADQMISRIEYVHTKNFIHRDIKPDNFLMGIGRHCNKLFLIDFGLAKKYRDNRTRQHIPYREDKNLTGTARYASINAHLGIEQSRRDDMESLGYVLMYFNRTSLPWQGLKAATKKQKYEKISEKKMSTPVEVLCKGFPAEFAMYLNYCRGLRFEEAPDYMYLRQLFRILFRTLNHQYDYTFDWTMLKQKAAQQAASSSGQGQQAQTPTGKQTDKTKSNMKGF", "test": "Binding affinity to wild-type human partial length CSNK1A1 (M1 to L450 residues) expressed in mammalian expression system assessed as residual binding level at 1 uM by Kinomescan method relative to control"}, "[7]": {"target": "Casein kinase I isoform delta (Homo sapiens) (UniProt P48730)", "sequence (P48730 whole entry, looked up, the tested form may be a part, canonical isoform)": "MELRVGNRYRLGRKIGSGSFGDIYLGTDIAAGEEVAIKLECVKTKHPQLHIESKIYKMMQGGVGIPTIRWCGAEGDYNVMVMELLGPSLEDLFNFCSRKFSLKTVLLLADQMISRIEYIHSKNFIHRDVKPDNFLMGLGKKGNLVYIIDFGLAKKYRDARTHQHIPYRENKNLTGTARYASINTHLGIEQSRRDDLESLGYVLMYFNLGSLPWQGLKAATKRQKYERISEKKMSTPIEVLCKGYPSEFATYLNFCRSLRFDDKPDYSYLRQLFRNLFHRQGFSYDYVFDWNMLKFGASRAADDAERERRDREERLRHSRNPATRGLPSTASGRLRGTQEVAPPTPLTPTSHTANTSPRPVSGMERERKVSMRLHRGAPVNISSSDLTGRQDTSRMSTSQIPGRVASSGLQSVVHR", "test": "Binding affinity to wild-type human full length CSNK1D (M1 to K409 residues) expressed in bacterial expression system assessed as residual binding level at 1 uM by Kinomescan method relative to control"}, "[8]": {"target": "Serine/threonine-protein kinase 17B (Homo sapiens) (UniProt O94768)", "test": "Binding affinity to wild-type human full length DRAK2 (M1 to C372 residues) expressed in bacterial expression system assessed as residual binding level at 1 uM by Kinomescan method relative to control"}, "[9]": {"target": "Dual specificity tyrosine-phosphorylation-regulated kinase 2 (Homo sapiens) (UniProt Q92630)", "test": "Binding affinity to wild-type human full length DYRK2 (M1 to S528 residues) expressed in mammalian expression system assessed as residual binding level at 1 uM by Kinomescan method relative to control"}, "[10]": {"test_system": "Epidermal growth factor receptor (Homo sapiens), P00533 [G719S]", "test": "Binding affinity to human partial length EGFR G719S mutant (R669 to V1011 residues) expressed in bacterial expression system assessed as residual binding level at 1 uM by Kinomescan method relative to control", "in_short": "as §1"}, "[11]": {"target": "Focal adhesion kinase 1 (Homo sapiens) (UniProt Q05397)", "test": "Binding affinity to wild-type human partial length FAK (D402 to R696 residues) expressed in bacterial expression system assessed as residual binding level at 1 uM by Kinomescan method relative to control"}, "[12]": {"test_system": "Receptor-type tyrosine-protein kinase FLT3 (Homo sapiens), P36888 [D835Y]", "test": "Binding affinity to human partial length FLT3 D835Y mutant (Q580 to Y969 residues) expressed in bacterial expression system assessed as residual binding level at 1 uM by Kinomescan method relative to control", "in_short": "as §1"}, "[13]": {"target": "Mitogen-activated protein kinase kinase kinase 13 (Homo sapiens) (UniProt O43283)", "test": "Binding affinity to wild-type human full length LZK (M1 to W966 residues) expressed in mammalian expression system assessed as residual binding level at 1 uM by Kinomescan method relative to control", "in_short": "(§2)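 Single-point kinome-wide KINOMEscan binding panel, test compound at 1 μM, run by the provider's standard protocol.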"}, "[14]": {"target": "MAP kinase-activated protein kinase 2 (Homo sapiens) (UniProt P49137)", "test": "Binding affinity to wild-type human partial length MAPKAPK2 (V48 to D345 residues) expressed in bacterial expression system assessed as residual binding level at 1 uM by Kinomescan method relative to control"}, "[15]": {"target": "Serine/threonine-protein kinase MARK1 (Homo sapiens) (UniProt Q9P0L2)", "sequence (Q9P0L2 whole entry, looked up, the tested form may be a part)": "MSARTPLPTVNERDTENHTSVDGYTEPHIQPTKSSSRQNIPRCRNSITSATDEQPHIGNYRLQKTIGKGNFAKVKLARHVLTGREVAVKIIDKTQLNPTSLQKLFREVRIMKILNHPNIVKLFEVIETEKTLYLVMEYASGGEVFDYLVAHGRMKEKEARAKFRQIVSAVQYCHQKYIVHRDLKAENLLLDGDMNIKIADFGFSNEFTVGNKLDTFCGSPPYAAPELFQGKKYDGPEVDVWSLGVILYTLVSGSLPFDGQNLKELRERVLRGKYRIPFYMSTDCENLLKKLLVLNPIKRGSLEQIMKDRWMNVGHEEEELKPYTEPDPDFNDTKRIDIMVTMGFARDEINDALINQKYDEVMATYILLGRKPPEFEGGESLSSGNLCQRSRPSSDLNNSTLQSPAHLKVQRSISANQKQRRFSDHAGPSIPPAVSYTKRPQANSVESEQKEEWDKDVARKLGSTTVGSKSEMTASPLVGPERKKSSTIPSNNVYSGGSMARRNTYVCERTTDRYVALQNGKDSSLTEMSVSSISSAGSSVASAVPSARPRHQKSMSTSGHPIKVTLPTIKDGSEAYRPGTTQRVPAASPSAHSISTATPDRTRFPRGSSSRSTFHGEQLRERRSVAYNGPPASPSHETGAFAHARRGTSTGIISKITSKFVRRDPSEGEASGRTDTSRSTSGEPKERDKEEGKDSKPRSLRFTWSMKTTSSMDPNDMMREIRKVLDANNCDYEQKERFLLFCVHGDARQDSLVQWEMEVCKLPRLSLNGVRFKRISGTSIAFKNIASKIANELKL", "test": "Binding affinity to wild-type human partial length MARK1 (Q30 to T341 residues) expressed in bacterial expression system assessed as residual binding level at 1 uM by Kinomescan method relative to control"}, "[16]": {"target": "Dual specificity mitogen-activated protein kinase kinase 5 (Homo sapiens) (UniProt Q13163)", "sequence (Q13163 whole entry, the tested form may be a part)": "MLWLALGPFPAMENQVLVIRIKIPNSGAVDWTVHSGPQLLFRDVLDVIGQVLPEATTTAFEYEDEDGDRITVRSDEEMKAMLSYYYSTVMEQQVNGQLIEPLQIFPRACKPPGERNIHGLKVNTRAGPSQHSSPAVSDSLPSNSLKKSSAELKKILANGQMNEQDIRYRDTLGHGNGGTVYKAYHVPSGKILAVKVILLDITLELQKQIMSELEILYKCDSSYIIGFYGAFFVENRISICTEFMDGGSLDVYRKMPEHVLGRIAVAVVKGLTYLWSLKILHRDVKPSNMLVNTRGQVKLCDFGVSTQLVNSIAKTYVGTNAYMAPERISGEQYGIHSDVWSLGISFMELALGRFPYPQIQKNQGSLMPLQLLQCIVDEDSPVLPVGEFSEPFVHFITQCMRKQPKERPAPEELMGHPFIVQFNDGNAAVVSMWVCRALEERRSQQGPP", "test": "Binding affinity to wild-type human partial length MEK5 (L98 to P448 residues) expressed in mammalian expression system assessed as residual binding level at 1 uM by Kinomescan method relative to control"}, "[17]": {"target": "Myosin light chain kinase family member 4 (Homo sapiens) (UniProt Q86YV6)", "sequence (Q86YV6 whole entry, the tested form may be a part)": "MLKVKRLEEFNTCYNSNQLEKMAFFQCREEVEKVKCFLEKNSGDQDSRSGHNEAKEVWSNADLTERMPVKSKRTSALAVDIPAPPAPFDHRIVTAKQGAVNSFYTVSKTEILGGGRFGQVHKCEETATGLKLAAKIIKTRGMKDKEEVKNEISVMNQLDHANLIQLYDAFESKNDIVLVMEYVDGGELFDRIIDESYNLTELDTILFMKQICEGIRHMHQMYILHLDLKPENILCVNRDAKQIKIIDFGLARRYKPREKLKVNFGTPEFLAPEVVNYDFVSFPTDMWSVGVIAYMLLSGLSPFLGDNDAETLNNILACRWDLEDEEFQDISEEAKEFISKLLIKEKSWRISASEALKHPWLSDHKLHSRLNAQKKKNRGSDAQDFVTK", "test": "Binding affinity to wild-type human partial length MYLK4 (V79 to S380 residues) expressed in bacterial expression system assessed as residual binding level at 1 uM by Kinomescan method relative to control"}, "[18]": {"target": "Serine/threonine-protein kinase Nek7 (Homo sapiens) (UniProt Q8TDX7)", "test": "Binding affinity to wild-type human full length NEK7 (M1 to S302 residues) expressed in bacterial expression system assessed as residual binding level at 1 uM by Kinomescan method relative to control", "in_short": "as §2"}, "[19]": {"target": "Phosphorylase b kinase gamma catalytic chain, skeletal muscle/heart isoform (Homo sapiens) (UniProt Q16816)", "sequence (Q16816 whole entry, looked up, the tested form may be a part, canonical isoform)": "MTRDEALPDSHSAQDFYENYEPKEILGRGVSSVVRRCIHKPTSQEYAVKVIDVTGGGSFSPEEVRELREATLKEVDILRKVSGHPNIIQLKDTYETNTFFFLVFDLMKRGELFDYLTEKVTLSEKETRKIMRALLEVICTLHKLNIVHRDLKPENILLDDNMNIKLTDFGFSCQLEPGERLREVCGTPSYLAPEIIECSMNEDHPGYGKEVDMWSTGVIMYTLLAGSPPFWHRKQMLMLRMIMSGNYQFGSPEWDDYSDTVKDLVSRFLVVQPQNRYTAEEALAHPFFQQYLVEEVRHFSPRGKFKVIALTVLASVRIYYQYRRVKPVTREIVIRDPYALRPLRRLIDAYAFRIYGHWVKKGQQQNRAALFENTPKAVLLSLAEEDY", "test": "Binding affinity to wild-type human full length PHKG1 (M1 to Y387 residues) expressed in bacterial expression system assessed as residual binding level at 1 uM by Kinomescan method relative to control", "in_short": "as §2"}, "[20]": {"target": "Phosphatidylinositol 4,5-bisphosphate 3-kinase catalytic subunit alpha isoform (Homo sapiens) (UniProt P42336)", "test": "Binding affinity to wild-type human partial length PIK3CA (R108 to N1068 residues) expressed in mammalian expression system assessed as residual binding level at 1 uM by Kinomescan method relative to control"}, "[21]": {"target": "Receptor-interacting serine/threonine-protein kinase 2 (Homo sapiens) (UniProt O43353)", "sequence (O43353 whole entry, the tested form may be a part)": "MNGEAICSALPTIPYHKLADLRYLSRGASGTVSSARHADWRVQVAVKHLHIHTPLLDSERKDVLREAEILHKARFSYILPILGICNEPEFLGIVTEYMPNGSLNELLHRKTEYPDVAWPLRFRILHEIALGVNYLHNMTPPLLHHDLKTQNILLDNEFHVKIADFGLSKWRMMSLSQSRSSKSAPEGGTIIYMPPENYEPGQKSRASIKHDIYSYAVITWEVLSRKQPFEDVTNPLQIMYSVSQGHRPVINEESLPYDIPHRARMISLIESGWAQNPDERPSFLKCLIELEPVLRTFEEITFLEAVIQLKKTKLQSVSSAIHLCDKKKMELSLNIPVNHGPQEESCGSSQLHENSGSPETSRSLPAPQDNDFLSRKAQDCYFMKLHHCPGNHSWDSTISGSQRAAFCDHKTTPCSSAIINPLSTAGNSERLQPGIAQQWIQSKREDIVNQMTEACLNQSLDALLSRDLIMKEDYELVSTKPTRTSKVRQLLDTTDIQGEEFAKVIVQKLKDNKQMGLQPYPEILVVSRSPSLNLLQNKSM", "test": "Binding affinity to wild-type human partial length RIPK2 (M1 to K310 residues) expressed in bacterial expression system assessed as residual binding level at 1 uM by Kinomescan method relative to control"}, "[22]": {"target": "Serine/threonine-protein kinase Sgk2 (Homo sapiens) (UniProt Q9HBY8)", "sequence (Q9HBY8 whole entry, the tested form may be a part)": "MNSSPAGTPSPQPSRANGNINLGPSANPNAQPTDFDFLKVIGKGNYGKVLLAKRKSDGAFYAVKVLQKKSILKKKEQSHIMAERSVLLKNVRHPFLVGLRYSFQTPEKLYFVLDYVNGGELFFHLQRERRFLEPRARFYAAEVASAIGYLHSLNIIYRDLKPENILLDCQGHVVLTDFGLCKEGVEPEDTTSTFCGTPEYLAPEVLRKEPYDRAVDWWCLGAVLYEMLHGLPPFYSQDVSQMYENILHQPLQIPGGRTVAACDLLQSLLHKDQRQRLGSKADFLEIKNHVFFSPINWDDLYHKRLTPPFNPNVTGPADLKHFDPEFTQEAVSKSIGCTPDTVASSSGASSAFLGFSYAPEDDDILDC", "test": "Binding affinity to wild-type human partial length SGK2 (L54 to C427 residues) expressed in mammalian expression system assessed as residual binding level at 1 uM by Kinomescan method relative to control"}, "[23]": {"target": "Serine/threonine-protein kinase 35 (Homo sapiens) (UniProt Q8TDR2)", "test": "Binding affinity to wild-type human partial length STK35 (G182 to A534 residues) expressed in bacterial expression system assessed as residual binding level at 1 uM by Kinomescan method relative to control"}, "[24]": {"target": "Tyrosine-protein kinase Tec (Homo sapiens) (UniProt P42680)", "sequence (P42680 whole entry, the tested form may be a part)": "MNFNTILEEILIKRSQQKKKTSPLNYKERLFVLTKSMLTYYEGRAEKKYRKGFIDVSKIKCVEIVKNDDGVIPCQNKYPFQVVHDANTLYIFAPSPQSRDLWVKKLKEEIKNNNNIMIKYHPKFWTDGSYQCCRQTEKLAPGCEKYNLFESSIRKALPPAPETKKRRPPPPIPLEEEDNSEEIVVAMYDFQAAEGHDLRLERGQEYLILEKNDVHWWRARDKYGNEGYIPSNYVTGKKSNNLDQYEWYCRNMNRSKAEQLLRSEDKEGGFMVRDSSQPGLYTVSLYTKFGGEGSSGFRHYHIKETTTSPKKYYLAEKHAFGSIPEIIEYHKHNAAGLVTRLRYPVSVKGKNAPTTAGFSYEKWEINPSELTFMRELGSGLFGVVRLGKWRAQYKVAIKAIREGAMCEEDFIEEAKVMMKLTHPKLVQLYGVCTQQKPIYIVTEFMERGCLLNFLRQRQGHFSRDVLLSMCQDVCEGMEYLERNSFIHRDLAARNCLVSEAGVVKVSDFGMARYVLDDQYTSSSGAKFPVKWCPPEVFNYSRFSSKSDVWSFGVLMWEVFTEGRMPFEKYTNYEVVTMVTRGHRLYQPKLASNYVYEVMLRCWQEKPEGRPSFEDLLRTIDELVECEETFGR", "test": "Binding affinity to wild-type human partial length TEC (L341 to D620 residues) expressed in bacterial expression system assessed as residual binding level at 1 uM by Kinomescan method relative to control"}, "[25]": {"target": "TGF-beta receptor type-1 (Homo sapiens) (UniProt P36897)", "sequence (P36897 whole entry, the tested form may be a part)": "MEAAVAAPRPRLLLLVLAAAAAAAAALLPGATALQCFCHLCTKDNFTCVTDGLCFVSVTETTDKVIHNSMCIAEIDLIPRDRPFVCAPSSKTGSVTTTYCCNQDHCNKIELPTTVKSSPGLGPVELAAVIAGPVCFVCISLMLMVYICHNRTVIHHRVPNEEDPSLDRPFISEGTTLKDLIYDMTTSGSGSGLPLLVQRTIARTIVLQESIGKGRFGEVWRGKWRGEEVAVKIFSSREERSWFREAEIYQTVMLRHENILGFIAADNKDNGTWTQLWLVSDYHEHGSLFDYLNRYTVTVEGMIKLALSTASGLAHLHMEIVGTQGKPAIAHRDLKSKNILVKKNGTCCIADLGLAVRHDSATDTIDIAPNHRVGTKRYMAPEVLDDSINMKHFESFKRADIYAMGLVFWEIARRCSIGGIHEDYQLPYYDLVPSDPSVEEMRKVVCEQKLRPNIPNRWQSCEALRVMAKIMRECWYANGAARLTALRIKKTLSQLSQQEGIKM", "test": "Binding affinity to wild-type human partial length TGFBR1 (D179 to M503 residues) expressed in bacterial expression system assessed as residual binding level at 1 uM by Kinomescan method relative to control"}, "[26]": {"target": "Serine/threonine-protein kinase 32A (Homo sapiens) (UniProt Q8WU08)", "test": "Binding affinity to wild-type human full length YANK1 (M1 to L396 residues) expressed in mammalian expression system assessed as residual binding level at 1 uM by Kinomescan method relative to control"}}, "data": [{"molecule": "C=CC(=O)Nc1cc(Nc2ncc(Cl)c(Nc3ccccc3S(=O)(=O)C(C)C)n2)c(OC)cc1N(C)CCN(C)C", "values": [{"measurement": "half-life", "setting": "[1]", "result": 75, "unit": "min"}, {"measurement": "bioavailability", "setting": "[2]", "result": 24, "unit": "%"}, {"measurement": "concentration at 2 h", "setting": "[3]", "result": 100, "unit": "nM"}, {"measurement": "Activity", "setting": "[4]", "result": 72, "unit": "%"}, {"measurement": "Activity", "setting": "[5]", "result": 0.35, "unit": "%"}, {"measurement": "Activity", "setting": "[6]", "result": 74, "unit": "%"}, {"measurement": "Activity", "setting": "[7]", "result": 82, "unit": "%"}, {"measurement": "Activity", "setting": "[8]", "result": 100, "unit": "%"}, {"measurement": "Activity", "setting": "[9]", "result": 100, "unit": "%"}, {"measurement": "Activity", "setting": "[10]", "result": 0, "unit": "%"}, {"measurement": "Activity", "setting": "[11]", "result": 0, "unit": "%"}, {"measurement": "Activity", "setting": "[12]", "result": 3.6, "unit": "%"}, {"measurement": "Activity", "setting": "[13]", "result": 73, "unit": "%"}, {"measurement": "Activity", "setting": "[14]", "result": 100, "unit": "%"}, {"measurement": "Activity", "setting": "[15]", "result": 40, "unit": "%"}, {"measurement": "Activity", "setting": "[16]", "result": 28, "unit": "%"}, {"measurement": "Activity", "setting": "[17]", "result": 98, "unit": "%"}, {"measurement": "Activity", "setting": "[18]", "result": 72, "unit": "%"}, {"measurement": "Activity", "setting": "[19]", "result": 24, "unit": "%"}, {"measurement": "Activity", "setting": "[20]", "result": 85, "unit": "%"}, {"measurement": "Activity", "setting": "[21]", "result": 81, "unit": "%"}, {"measurement": "Activity", "setting": "[22]", "result": 95, "unit": "%"}, {"measurement": "Activity", "setting": "[23]", "result": 71, "unit": "%"}, {"measurement": "Activity", "setting": "[24]", "result": 1, "unit": "%"}, {"measurement": "Activity", "setting": "[25]", "result": 18, "unit": "%"}, {"measurement": "Activity", "setting": "[26]", "result": 2.3, "unit": "%"}]}]}
